Screening data (PubChem BioAssay)
hiPSC survival: increases survival of single human iPS cells; survival enhancement, % at 20 µM; AID 602274; hiPSC single-cell survival, ATPlite luminescence; 100% = ROCK inhibitor wells, 0% = DMSO; actives 0.044% (n = 360,000); in the data active = survival enhancement above about 18%;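 also: cells exposed to compounds for 16 hours before the ATP read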
Apaf1 inhib: blocks human Apaf-1 apoptosome activity; reconstituted apoptosome caspase-3 activity, DEVD-Rh110 fluorescence; inhibition, % at 20 µM; O14727; actives 0.71% (n = 330,000); active = inhibition of at least 40% at 20 µM
Target sequence (O14727 whole entry, looked up): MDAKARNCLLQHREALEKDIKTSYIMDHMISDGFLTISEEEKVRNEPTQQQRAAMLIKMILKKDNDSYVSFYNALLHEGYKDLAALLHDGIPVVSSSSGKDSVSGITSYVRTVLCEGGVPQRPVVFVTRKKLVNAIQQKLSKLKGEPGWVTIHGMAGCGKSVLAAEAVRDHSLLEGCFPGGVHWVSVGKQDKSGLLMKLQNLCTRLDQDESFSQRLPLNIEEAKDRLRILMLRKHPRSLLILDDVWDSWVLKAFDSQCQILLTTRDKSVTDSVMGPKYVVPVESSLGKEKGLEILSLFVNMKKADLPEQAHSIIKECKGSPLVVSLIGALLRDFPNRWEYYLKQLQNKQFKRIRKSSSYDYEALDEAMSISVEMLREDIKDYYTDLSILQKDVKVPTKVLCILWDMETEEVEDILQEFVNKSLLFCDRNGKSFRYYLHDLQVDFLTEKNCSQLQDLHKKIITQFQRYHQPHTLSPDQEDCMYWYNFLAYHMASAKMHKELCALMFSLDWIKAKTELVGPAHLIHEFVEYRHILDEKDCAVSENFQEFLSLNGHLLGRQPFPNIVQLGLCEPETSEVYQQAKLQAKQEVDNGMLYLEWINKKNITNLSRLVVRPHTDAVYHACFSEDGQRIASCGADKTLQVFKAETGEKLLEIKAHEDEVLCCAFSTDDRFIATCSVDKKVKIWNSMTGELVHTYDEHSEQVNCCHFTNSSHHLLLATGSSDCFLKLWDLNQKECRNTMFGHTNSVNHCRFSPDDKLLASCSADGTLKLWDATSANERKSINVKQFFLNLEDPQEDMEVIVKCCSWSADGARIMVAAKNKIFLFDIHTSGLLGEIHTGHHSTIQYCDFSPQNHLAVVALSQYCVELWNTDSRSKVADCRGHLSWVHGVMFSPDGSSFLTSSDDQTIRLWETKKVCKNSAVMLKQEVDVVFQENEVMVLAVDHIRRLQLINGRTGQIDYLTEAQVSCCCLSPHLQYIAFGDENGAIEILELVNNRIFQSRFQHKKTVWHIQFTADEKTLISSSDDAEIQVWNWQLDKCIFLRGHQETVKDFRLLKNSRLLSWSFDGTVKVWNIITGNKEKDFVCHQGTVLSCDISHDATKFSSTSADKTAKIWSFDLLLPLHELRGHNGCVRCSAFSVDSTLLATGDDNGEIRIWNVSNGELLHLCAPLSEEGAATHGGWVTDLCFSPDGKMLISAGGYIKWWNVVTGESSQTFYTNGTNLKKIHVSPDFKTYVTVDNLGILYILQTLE
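System: reconstituted apoptosome with Apaf-1, cytochrome c, caspase-9, procaspase-3, dATP; Signal: Rh110 fluorescence intensity; Schedule: 30 min compound preincubation, 50 min activation, room temperature; Reagent: cytochrome c trigger plus (Z-DEVD)2-Rh110 caspase-3 substrate.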
UBC13 polyUb: blocks human UBC13 polyubiquitin chain formation. P61088. TR-FRET. inhibition, % at 20 µM. actives 0.47% (n = 330,000). AID 485273; in the data active = inhibition above about 45%, passing the limit was not always enough
MIN6 prolif: inducers of beta-cell replication in MIN6 cells | MIN6 cells proliferation, ATPlite luminescence, 48 h; cells starved in 0.2% serum; 100% = growth in 10% serum | proliferation, % at 10 µM | actives 0.29% (n = 330,000);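 active = compounds whose signal lies at least 3.5 SD above the mean of all wells on their plate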
MPTP inh: inhibitors of mitochondrial permeability transition pore; isolated mouse mitochondria, Ca2+ swelling absorbance, 30 min; inhibition, % at 10 µM; actives 1.4% (n = 360,000);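 active = inhibition of 50% or more, scaled per plate between neutral and stimulator controls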
Granule exo inh: lytic granule exocytosis inhibition; actives 0.66% (n = 360,000); inhibition, % at 10 µM; TALL-104 LAMP-1 surface exposure, flow cytometry; cells stimulated with thapsigargin and PMA;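 active = inhibition above about 55%, limit read from the data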
Apaf-1 inh conf: confirmation of Apaf-1 inhibitors; reconstituted apoptosome, caspase-3 DEVD-Rh110 fluorescence; shares compounds with Apaf1 inhib; inhibition, % at 20 µM; actives 25% (n = 1,800);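 active = mean inhibition of at least 40% at 20 µM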
Rh110 quench: interferes with Rh110 fluorescence, flagging false Apaf-1 inhibitors; shares compounds with Apaf1 inhib; Rh110 fluorescence interference, quenched caspase reaction; activation (fluorescence interference), % at 20 µM; 1,800 tested, under 10 active;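 active = signal rise of 40% or more at 20 µM, treated as a fluorescence artifact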
Apaf1 inh interf: Apaf-1 inhibitor counter-screen fluorescence artifact. shares compounds with Apaf1 inhib. fluorescence interference counterscreen, Apaf-1 assay format. IC50, µM. 460 tested, under 10 active; call rule not given here
Large screens that a line does not name were inactive (follow-up assays come after a bar, where shown). Compounds with a hit are over-represented: about 3% of the library has one in this group of screens.

CCCOc1ccc(-c2nc(N3CCN(C)CC3)c3ccccc3n2)cc1	none
CCN(CC(=O)NCc1cccs1)C(=O)c1cc(Br)ccc1O	none
COc1ccc2c(c1)Cc1sc(NC(=O)c3cccs3)nc1-2	Apaf1 inhib 87 | Apaf-1 inh conf 44 | Rh110 quench inactive | Apaf1 inh interf inactive
CCc1ccccc1OCC(=O)Nc1ccc(N2CCCC2)cc1C	Apaf1 inhib 43 | Apaf-1 inh conf inactive | Rh110 quench inactive
CN1C(=O)c2ccc(Oc3ccccc3)cc2C1=O	none
Cc1cccc(NC(=O)CC2Nc3cccc4cccc(c34)NC2=O)c1 (configuration not stated)	Apaf1 inhib 71 | Apaf-1 inh conf inactive | Rh110 quench inactive
COc1ccc(Br)cc1C1CC(=O)N2CN(C)CSC2=C1C#N (configuration not stated)	Apaf1 inhib 42 | Apaf-1 inh conf inactive | Rh110 quench inactive
COc1ccc(Br)cc1C1CC(=O)N2CN(Cc3ccccc3)CSC2=C1C#N (configuration not stated)	Apaf1 inhib 78 | Apaf-1 inh conf inactive | Rh110 quench inactive
COC(=O)C1=C(C)N(Cc2ccccc2)C(=NCc2ccccc2)N[C@H]1c1ccccc1	Apaf1 inhib 47 | Apaf-1 inh conf inactive | Rh110 quench inactive
CC(=O)c1ccc(NC(=O)CC2Nc3cccc4cccc(c34)NC2=O)cc1 (configuration not stated)	Apaf1 inhib 89 | Apaf-1 inh conf inactive | Rh110 quench inactive
C=CCC[C@@H](Cc1ccc(F)cc1)C(=O)OC[C@H]1CCCN1C(=O)[C@@H](CC=C)CC(=O)N[C@H](CO)Cc1ccccc1	Apaf1 inhib 40 | Apaf-1 inh conf inactive | Rh110 quench inactive
O=C(NCCCN1CCOCC1)c1cc(Cl)ccc1OCc1ccccc1	none
COc1ccccc1C#Cc1cnc2c(c1)C(=O)N([C@H](C)CO)C[C@H](C)[C@@H](CN(C)S(=O)(=O)c1cn(C)cn1)O2	none (no result: Apaf1 inhib, UBC13 polyUb, MIN6 prolif)
C=C1C(=O)C23C(O)C1CCC2C12CCCC(C)(COC(C)=O)C1C(O)C3(O)OC2 (configuration not stated)	none (no result: Apaf1 inhib, UBC13 polyUb, MIN6 prolif)
CN(C)CCCN1c2ccccc2Sc2ccccc21	none (no result: MPTP inh)
CCN(CC(=O)Nc1ccccc1C(F)(F)F)C(=O)c1ccccc1SCC(=O)N1CCCC1	Apaf1 inhib 43 | Apaf-1 inh conf inactive | Rh110 quench inactive
COc1ccccc1N1C(=O)N(C(C)=O)C2C1Nc1ccccc1N2C (configuration not stated)	Apaf1 inhib 83 | Apaf-1 inh conf inactive | Rh110 quench inactive
Cc1nc(SCC(=O)N2CCCC2=O)nc(C)c1C	none
COc1ccc2[nH]c(=O)c(CNc3ccccc3C)cc2c1	none
Cc1cc(C)c(S(=O)(=O)/N=C2/C=C(SCC(=O)O)C(=O)c3ccccc32)cc1C	Apaf1 inhib 72, Granule exo inh 79 | Apaf-1 inh conf 55 | Rh110 quench inactive | Apaf1 inh interf inactive
CCCCNc1c(-c2ccc(SC(C)CC)cc2)nc2cnccn12 (configuration not stated)	Apaf1 inhib 60 | Apaf-1 inh conf 46 | Rh110 quench inactive | Apaf1 inh interf inactive
COc1ccc(C(=O)NCCCNC(=O)c2ccccn2)cc1Br	none
CNC(=O)C1(c2ccccc2)CCCCC1	none (no result: Apaf1 inhib, UBC13 polyUb, MIN6 prolif)
O=C(NC1CC(=O)N(c2cccc(F)c2)C1)N1CCN(C(=O)c2ccco2)CC1 (configuration not stated)	none
Cc1nnc(N/N=C/c2cccc(OCc3ccc(Cl)c(Cl)c3)c2)n1N	Apaf1 inhib 77 | Apaf-1 inh conf inactive | Rh110 quench inactive
